Active and inactive are the calls of the source. The rule behind the calls is not given here.
What was measured:
HepG2 [1] = assay: Antiproliferative activity against human HepG2 cells assessed as cell growth inhibition at 20 uM incubated for 48 hrs by MTT assay relative to control; assay type: functional
[2] = Acute toxicity in SPF Kunming mouse assessed as mortality at 100 to 1000 mg/kg, po administered as single dose and measured upto 14 days post drug administration; assay type: organism-based; conditions: in vivo, 336 h, dose 100-1000 mg/kg, time <=14 day
[3] = Selectivity index, ratio of IC50 for inhibition of human recombinant N-terminal GST-tagged PARP-2 to IC50 for inhibition of human recombinant GST-tagged PARP-1
[4] = Total plasma clearance in Sprague-Dawley rat at 2 mg/kg, iv by LC/MS/MS analysis; assay type: ADME, organism-based
Procedure, shortened: (§1)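 Male Sprague-Dawley rats, 4 per group, dosed once orally at 10 mg/kg or intravenously at 2 mg/kg. Blood taken from the saphenous vein for plasma. Drug levels measured by LC-MS-MS, with parameters derived by noncompartmental analysis.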

SK-OV-3 [5] = assay: Induction of autophagy in human SKOV3 cells assessed as increase in formation of autophagosomes at 10 uM incubated for 48 hrs by TEM analysis; assay type: functional, cell-based
Procedure, shortened: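 SK-OV-3 cells exposed to 10 µM for 48 h, then fixed, dehydrated and resin-embedded. 200 nm sections on formvar grids, counterstained with uranyl acetate and lead citrate, imaged by transmission electron microscopy.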

SK-OV-3 [6] = assay: Antiproliferative activity against human SK-OV-3 cells assessed as cell growth inhibition incubated for 48 hrs by MTT assay; assay type: functional, cell-based; conditions: SK-OV-3, 48 h
Procedure, shortened: (§2)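 Cells seeded in 96-well plates and exposed to compounds for 48 h; viability read by MTT. Each experiment repeated three times. SK-OV-3 grown in McCOY's 5A, Bel-7402 and HL-7702 in RPMI-1640, HepG2 in DMEM, Caco-2 in MEM.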

[7] = Half-life in Sprague-Dawley rat at 2 mg/kg, iv by LC/MS/MS analysis; assay type: ADME, organism-based; conditions: in vivo; procedure, shortened: as §1
[8] = target: T1, Poly [ADP-ribose] polymerase 1 (Homo sapiens, UniProt P09874); assay: Inhibition of PARP-1 in human SKOV3 cells assessed as decrease in MCM4 protein expression level at 2.5 to 10 uM incubated for 48 hrs by western blot analysis; assay type: cell-based; conditions: SK-OV-3, dose 2.5-10 µM
T1 sequence (P09874 whole entry): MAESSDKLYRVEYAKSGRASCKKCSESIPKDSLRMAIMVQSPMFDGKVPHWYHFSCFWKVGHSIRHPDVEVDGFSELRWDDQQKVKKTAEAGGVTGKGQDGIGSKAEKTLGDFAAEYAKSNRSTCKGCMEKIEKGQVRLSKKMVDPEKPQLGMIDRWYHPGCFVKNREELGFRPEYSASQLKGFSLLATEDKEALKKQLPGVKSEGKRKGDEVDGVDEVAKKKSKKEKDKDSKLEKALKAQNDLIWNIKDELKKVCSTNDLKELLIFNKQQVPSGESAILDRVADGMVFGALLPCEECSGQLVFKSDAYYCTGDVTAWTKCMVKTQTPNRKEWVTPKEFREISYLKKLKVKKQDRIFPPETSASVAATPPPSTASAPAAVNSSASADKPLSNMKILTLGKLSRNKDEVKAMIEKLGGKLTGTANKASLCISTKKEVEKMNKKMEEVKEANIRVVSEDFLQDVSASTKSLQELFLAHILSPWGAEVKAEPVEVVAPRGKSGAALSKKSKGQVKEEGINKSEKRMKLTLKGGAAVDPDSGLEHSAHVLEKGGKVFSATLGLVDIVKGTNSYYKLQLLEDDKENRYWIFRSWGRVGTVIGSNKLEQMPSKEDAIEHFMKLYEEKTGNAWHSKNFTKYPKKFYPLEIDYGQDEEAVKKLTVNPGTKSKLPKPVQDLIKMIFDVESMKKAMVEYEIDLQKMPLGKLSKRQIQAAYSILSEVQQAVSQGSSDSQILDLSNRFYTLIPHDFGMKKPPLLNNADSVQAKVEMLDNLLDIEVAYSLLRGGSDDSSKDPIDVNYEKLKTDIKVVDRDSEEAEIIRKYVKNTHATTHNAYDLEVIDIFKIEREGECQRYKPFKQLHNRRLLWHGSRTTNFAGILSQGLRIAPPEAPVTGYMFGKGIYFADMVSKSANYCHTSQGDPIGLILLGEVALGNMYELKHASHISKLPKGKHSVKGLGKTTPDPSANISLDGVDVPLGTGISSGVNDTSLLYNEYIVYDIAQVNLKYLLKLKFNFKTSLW
Procedure, shortened: (§3)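 SK-OV-3 cells were grown in McCOY's 5A, seeded in 6-well plates and treated for 48 h. Lysate proteins were separated by 8-15 % SDS-PAGE and transferred to PVDF membranes. Membranes were blocked in 5 % nonfat milk, probed with primary antibody overnight at 4 °C and with HRP secondary antibody for 1 h at room temperature, then detected by enhanced chemiluminescence. Images are representative of 3 independent experiments.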

[9] = Subacute toxicity in SPF Kunming mouse assessed as change in body weight at 1000 mg/kg, po administered for 14 days and measured on day 14; assay type: organism-based; conditions: in vivo, 336 h, time 14 day
Procedure, shortened: (§4)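 Twenty SPF Kunming mice (18 - 22 g), half male and half female, randomised into 2 groups of 5 males + 5 females. Treated group dosed orally at 1000 mg/kg once daily for 14 days. Death, clinical signs and body weight monitored. After 14 days: isoflurane anaesthesia, decapitation, tissues collected for H&E histology.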

SK-OV-3 [10] = assay: Induction of apoptosis in human SKOV3 cells assessed as increase in caspase-3 expression at 2.5 to 10 uM incubated for 48 hrs by western blot analysis; assay type: functional, cell-based; conditions: dose 2.5-10 µM
[11] = Subacute toxicity in SPF Kunming mouse assessed as clinical changes at 1000 mg/kg, po administered for 14 days and measured on day 14; assay type: organism-based; conditions: in vivo, 336 h, time 14 day; procedure, shortened: as §4
[12] = AUC (0 to infinity) in Sprague-Dawley rat at 2 mg/kg, iv by LC/MS/MS analysis; assay type: ADME, organism-based; design: route intravenous, time infinity, dose 2 mg/kg; conditions: in vivo
SK-OV-3 [13] = assay: Induction of autophagy in human SKOV3 cells assessed as LC3-I protein expression at 10 uM incubated for 48 hrs by western blot analysis; assay type: functional, cell-based
Procedure, shortened: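 SK-OV-3 cells in 6-well plates treated 48 h. Lysates separated by 8-15% SDS-PAGE and transferred to PVDF. Membranes blocked in 5% milk and probed overnight at 4 °C with LC3 or Beclin 1 antibodies. HRP secondary applied 1 h at room temperature; detection by ECL.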

[14] = Tmax in Sprague-Dawley rat at 10 mg/kg, po by LC/MS/MS analysis; assay type: ADME, organism-based; conditions: in vivo; procedure, shortened: as §1
SK-OV-3 [15] = assay: Antitumor activity against human SKOV3 cells xenografted in Balb/c nude mouse assessed as tumor growth inhibition at 50 mg/kg, po for 21 days and measured every third day; conditions: SK-OV-3, po, 504 h, read-out: INH
[16] = target: T1, Poly [ADP-ribose] polymerase 1; assay: Inhibition of PARP-1 in human SKOV3 cells assessed as decrease in MCM6 protein expression level at 2.5 to 10 uM incubated for 48 hrs by western blot analysis; assay type: cell-based; conditions: SK-OV-3, dose 2.5-10 µM; procedure, shortened: as §3
[17] = Toxicity in Balb/c nude mouse xenografted with human SKOV3 cells assessed as histological changes in heart at 25 to 50 mg/kg, po for 21 days by H and E staining based microscopic analysis; assay type: organism-based; conditions: in vivo, 504 h, dose 25-50 mg/kg, time 21 day
Procedure, shortened: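 SK-OV-3 xenografts in female BALB/c nude mice were dosed orally at 25 or 50 mg/kg in 0.5% CMC-Na for 21 days. Tumours were then snap-frozen in liquid nitrogen or fixed in 10% neutral-buffered formalin. Analysis used western blotting, H&E and immunohistochemistry on paraffin sections (Ki67, γ-H2AX).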

Caco-2 [18] = assay: Antiproliferative activity against human Caco-2 cells assessed as cell growth inhibition at 20 uM incubated for 48 hrs by MTT assay relative to control; assay type: functional
[19] = Acute toxicity in SPF Kunming mouse assessed as lethal dose administered orally as single dose and measured upto 14 days post drug administration; conditions: in vivo, po, time <=14 day
Procedure, shortened: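 Single oral dose groups at 0 (physiological saline blank, equal volume), 100, 500 and 1000 mg/kg. Mice housed with free access to water and food in stainless cages, 25 ± 1 °C, 12-h light/dark cycle. Survival, body weight and abnormalities recorded up to 14 days post-treatment.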

[20] = Tmax in Sprague-Dawley rat at 2 mg/kg, iv by LC/MS/MS analysis; assay type: ADME, organism-based; conditions: in vivo; procedure, shortened: as §1
HepG2 [21] = assay: Antiproliferative activity against human HepG2 cells assessed as cell growth inhibition incubated for 48 hrs by MTT assay; assay type: functional, cell-based; conditions: HepG2, 48 h; procedure, shortened: as §2
SK-OV-3 [22] = assay: Antiproliferative activity against human SK-OV-3 cells assessed as cell growth inhibition at 20 uM incubated for 48 hrs by MTT assay relative to control; assay type: functional
Caco-2 [23] = assay: Antiproliferative activity against human Caco-2 cells assessed as cell growth inhibition incubated for 48 hrs by MTT assay; assay type: functional, cell-based; conditions: Caco-2, 48 h; procedure, shortened: as §2
SK-OV-3 [24] = assay: Induction of cell cycle arrest in human SKOV3 cells assessed as reduction in CDK1 expression at 2.5 to 10 uM incubated for 48 hrs by western blot analysis; assay type: functional, cell-based; conditions: dose 2.5-10 µM
SK-OV-3 [25] = assay: Induction of autophagy in human SKOV3 cells assessed as increase in fluorescence intensity t 10 uM incubated for 48 hrs by immunofluorescence analysis; assay type: functional, cell-based
Procedure, shortened: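 SK-OV-3 cells on glass coverslips infected with Ad-mCherry-GFP-LC3B for 24 h. Cells then treated at 10 µM for 48 h, fixed in 4% paraformaldehyde and examined by fluorescence microscopy.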

Structure (SMILES): COc1cc(/C=N/NC(N)=S)c(Br)c(Br)c1OC
- inhibition at 20 µM (HepG2 [1]): 71.6%
- Activity [2]: Non-Toxic
- Ratio IC50 [3]: > 33.9
- clearance [4]: 88.7 mL/min/kg
- Activity (SK-OV-3 [5]): Active
- IC50 (SK-OV-3 [6]): 2.39 µM
- half-life [7]: 47.4 min
- inhibition [8]: Active
- Activity [9]: Non-Toxic
- Activity (SK-OV-3 [10]): Active
- Activity [11]: Non-Toxic
- AUC [12]: 0.886 µM·h
- Activity (SK-OV-3 [13]): Active
- Tmax [14]: 150 min
- inhibition in vivo at 50 mg/kg (SK-OV-3 [15]): 58.7%
- inhibition [16]: Active
- Activity [17]: Non-Toxic
- inhibition at 20 µM (Caco-2 [18]): 59.6%
- LD50 at 336 h [19]: 1000 mg/kg
- Tmax [20]: 4.8 min
- IC50 (HepG2 [21]): 4.6 µM
- inhibition at 20 µM (SK-OV-3 [22]): 100%
- IC50 (Caco-2 [23]): 20.5 µM
- Activity (SK-OV-3 [24]): Active
- Activity (SK-OV-3 [25]): Active
